{"source": "ChEMBL document CHEMBL4138225", "about": "“Development of novel anti-filarial agents using carbamo(dithioperoxo)thioate derivatives” (Eur J Med Chem, 2018)", "key": {"Setaria cervi [1]": {"system": "Setaria cervi", "assay": "Antifilarial activity against Setaria cervi microfilariae after 24 hrs by MTT assay", "format": "functional", "procedure,_shortened": "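Bovine S. cervi microfilariae incubated with compounds (DMSO-dissolved) in RPMI-1640 + 10% FBS, 5% CO2, 24 h. Worms washed in PBS; ~1×10^3 suspended in 0.3 ml MTT 0.25 mg/ml, 37 °C 2 h in dark. Formazan dissolved in DMSO, absorbance at 595 nm. Percent inhibition computed; LC50 fitted; ≥4 repeats, mean ± SE.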"}, "Setaria cervi [2]": {"system": "Setaria cervi", "assay": "Antifilarial activity against Setaria cervi adult after 24 hrs by MTT assay", "format": "functional, organism-based", "procedure,_shortened": "(§1)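 S. cervi mf or adults cultured in RPMI-1640 with 10% FBS, 5% CO2, 24 h with compounds dissolved in DMSO. Worms washed in PBS, ~1×10^3 put in 0.25 mg/ml MTT for 2 h at 37 °C in the dark. Formazan dissolved in DMSO, A595. Percent inhibition computed, LC50 fitted; at least four repeats, mean ± SE.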"}, "Setaria cervi [3]": {"system": "Setaria cervi", "assay": "Antifilarial activity against Setaria cervi oocytes after 24 hrs by MTT assay", "format": "functional, organism-based"}, "Setaria cervi [4]": {"system": "Setaria cervi", "assay": "Antifilarial activity against Setaria cervi microfilariae after 3 hrs by trypan blue exclusion assay", "format": "functional, organism-based", "procedure,_shortened": "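After treatment, the culture was mixed and 100 μL holding parasites moved into fresh medium and put back in the CO2 incubator. Viability read by trypan blue staining, dead worms blue. Viability % = live / total microfilariae.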"}, "Setaria cervi [5]": {"system": "Setaria cervi", "assay": "Antifilarial activity against Setaria cervi adult after 3 hrs by trypan blue exclusion assay", "format": "functional, organism-based"}, "WI-38": {"system": "WI-38", "assay": "Cytotoxicity against human WI38 cells after 24 hrs by MTT assay", "format": "cell-based", "conditions": "WI-38, 24 h", "procedure,_shortened": "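WI-38 normal human lung fibroblasts, 2.0×10^4 per well, grown 24 h, then treated 24 h at 0–50 µg/mL. MTT 0.5 mg/mL added in phenol red-free RPMI with 5% FBS, 4 h at 37 °C, 5% CO2. Formazan dissolved in DMSO, A570.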"}, "[6]": {"assay": "Selectivity ratio of IC50 for human WI38 cells to IC50 for Setaria cervi microfilariae", "format": "toxicity", "conditions": "read-out: Ratio IC50"}, "Setaria cervi [7]": {"system": "Setaria cervi", "assay": "Induction of reactive oxygen species generation in Setaria cervi adult form at 1 to 10 uM by NBT assay", "format": "functional, organism-based", "procedure,_shortened": "(§2)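 Treated mf or adults pelleted at 7500 rpm, washed in PBS (50 mM, pH 7.0), then incubated in 2% NBT for 2 h at 37 °C. Washed in PBS and methanol, formazan dissolved in 2M KOH/DMSO for 10–15 min at room temperature, absorbance read at 620 nm.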"}, "Setaria cervi [8]": {"system": "Setaria cervi", "assay": "Induction of reactive oxygen species generation in Setaria cervi microfilariae at 1 to 10 uM by NBT assay", "format": "functional, organism-based", "procedure,_shortened": "as §2"}, "Setaria cervi [9]": {"system": "Setaria cervi", "assay": "Induction of chromatin condensation in Setaria cervi microfilariae at 5 ug/ml after 3 hrs by Hoechst 33342 staining-based […] microscopic analysis", "format": "functional, organism-based", "procedure,_shortened": "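Treated mf washed in PBS (pH 7.2), fixed in paraformaldehyde and stained 5 min with 1 mg/mL Hoechst 33342. Mounted on poly-L-lysine slides and imaged by fluorescence microscopy at […].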"}, "Setaria cervi [10]": {"system": "Setaria cervi", "assay": "Induction of apoptosis in Setaria cervi microfilariae at 1 to 5 ug/ml by acridine orange/ethidium bromide staining-based fluorescence microscopic analysis", "format": "functional, organism-based", "procedure,_shortened": "(§3)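 Treated mf or oocytes stained with AO and EtBr mixed 1:1 (from […] stocks in 0.1 M PBS). Viewed under fluorescence microscope on glass slides; orange EtBr signal marks lost membrane integrity.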"}, "Setaria cervi [11]": {"system": "Setaria cervi", "assay": "Induction of apoptosis in Setaria cervi oocytes at 1 to 5 ug/ml by acridine orange/ethidium bromide staining-based fluorescence microscopic analysis", "format": "functional, organism-based", "procedure,_shortened": "as §3"}, "Setaria cervi [12]": {"system": "Setaria cervi", "assay": "Induction of apoptosis in Setaria cervi microfilaria assessed as viable cells at 50 ug/ml after 6 hrs by Annexin V-FITC/propidium iodide staining-based flow cytometric analysis (reference value: 97.66%)", "format": "functional"}, "Setaria cervi [13]": {"system": "Setaria cervi", "assay": "Induction of apoptosis in Setaria cervi microfilaria assessed as early apoptotic cells at 50 ug/ml after 6 hrs by Annexin V-FITC/propidium iodide staining-based flow cytometric analysis (reference value: 2.11%)", "format": "functional"}, "Setaria cervi [14]": {"system": "Setaria cervi", "assay": "Induction of apoptosis in Setaria cervi microfilaria assessed as late apoptotic cells at 50 ug/ml after 6 hrs by Annexin V-FITC/propidium iodide staining-based flow cytometric analysis (reference value: 0.21%)", "format": "functional"}, "Setaria cervi [15]": {"system": "Setaria cervi", "assay": "Induction of apoptosis in Setaria cervi microfilaria assessed as necrotic cells at 50 ug/ml after 6 hrs by Annexin V-FITC/propidium iodide staining-based flow cytometric analysis (reference value: 0.02%)", "format": "functional"}, "Setaria cervi [16]": {"system": "Setaria cervi", "assay": "Induction of apoptosis in Setaria cervi oocytes assessed as viable cells at 50 ug/ml after 6 hrs by Annexin V-FITC/propidium iodide staining-based flow cytometric analysis (reference value: 90.03%)", "format": "functional"}, "Setaria cervi [17]": {"system": "Setaria cervi", "assay": "Induction of apoptosis in Setaria cervi oocytes assessed as early apoptotic cells at 50 ug/ml after 6 hrs by Annexin V-FITC/propidium iodide staining-based flow cytometric analysis (reference value: 8.19%)", "format": "functional"}, "Setaria cervi [18]": {"system": "Setaria cervi", "assay": "Induction of apoptosis in Setaria cervi oocytes assessed as late apoptotic cells at 50 ug/ml after 6 hrs by Annexin V-FITC/propidium iodide staining-based flow cytometric analysis (reference value: 0.64%)", "format": "functional"}, "Setaria cervi [19]": {"system": "Setaria cervi", "assay": "Induction of apoptosis in Setaria cervi oocytes assessed as necrotic cells at 50 ug/ml after 6 hrs by Annexin V-FITC/propidium iodide staining-based flow cytometric analysis (reference value: 1.14%)", "format": "functional"}, "Setaria cervi [20]": {"system": "Setaria cervi", "assay": "Induction of apoptosis in Setaria cervi oocytes at 1 to 10 ug/ml after 6 hrs by Annexin V-FITC/propidium iodide staining-based fluorescence microscopic analysis", "format": "functional, organism-based", "procedure,_shortened": "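Oocytes taken from gravid S. cervi females, cultured in RPMI-1640 with FBS and treated at 1 and 10 μg/mL. Washed, suspended in PBS (50 mM, pH 7.2), spun at 7500 rpm for 5 min, stained with Annexin V-FITC/PI. Imaged by inverted fluorescence microscope.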"}, "Setaria cervi [21]": {"system": "Setaria cervi", "assay": "Induction of apoptosis in Setaria cervi adult form assessed as increase in EGL1 protein levels after 24 hrs by Western blot analysis", "format": "functional, organism-based", "procedure,_shortened": "(§4)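 Adult worms treated 24 h at 10, 50 and 100 μg/mL. Protein measured by Lowry; 100 μg run on 12.5% SDS-PAGE and blotted to PVDF. Blocked in 10% skim milk, anti-EGL-1, CED-3 or CED-9 overnight at 4 °C, then alkaline phosphatase secondary for 6 h. BCIP/NBT detection, GAPDH loading control, band densitometry.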"}, "Setaria cervi [22]": {"system": "Setaria cervi", "assay": "Induction of apoptosis in Setaria cervi adult form assessed as increase in CED3 protein levels after 24 hrs by Western blot analysis", "format": "functional, organism-based", "procedure,_shortened": "as §4"}, "Setaria cervi [23]": {"system": "Setaria cervi", "assay": "Induction of apoptosis in Setaria cervi adult form assessed as decrease in CED9 protein levels after 24 hrs by Western blot analysis", "format": "functional, organism-based", "procedure,_shortened": "as §4"}, "Setaria cervi [24]": {"system": "Setaria cervi", "assay": "Antifilarial activity against Setaria cervi microfilaria forms after 24 hrs by MTT assay", "format": "functional, organism-based", "procedure,_shortened": "as §1"}, "Setaria cervi [25]": {"system": "Setaria cervi", "assay": "Antifilarial activity against Setaria cervi microfilariae assessed as reduction in worm movement measured every 6 hrs up to 24 hrs by microscopy", "format": "functional, organism-based", "procedure,_shortened": "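About 1×10^5 S. cervi mf per well in RPMI-1640 with 10% FBS at 5% CO2, given a dose series. Motility checked by microscope every 6 h up to 24 h and scored 4 (highly motile) down to 0 (dead). IC50 and MIC calculated from scores; three experiments in triplicate, mean ± SE.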"}, "Setaria cervi [26]": {"system": "Setaria cervi", "assay": "Antifilarial activity against Setaria cervi microfilariae after 3 hrs"}}, "note": "The source made the active and inactive calls. No cut-off for these calls is given here.", "data": [{"smiles": "Cc1ccc(SSC(=S)N2CCCCC2)cc1", "values": [{"measurement": "Activity", "setting": "Setaria cervi [1]", "value": "Dose-dependent effect"}, {"measurement": "LC50", "setting": "Setaria cervi [1]", "value": 3.89, "unit": "µg/mL"}, {"measurement": "Activity", "setting": "Setaria cervi [2]", "value": "Dose-dependent effect"}, {"measurement": "Activity", "setting": "Setaria cervi [3]", "value": "Active"}, {"measurement": "Activity", "setting": "Setaria cervi [4]", "value": "Dose-dependent effect"}, {"measurement": "Activity", "setting": "Setaria cervi [5]", "value": "Dose-dependent effect"}, {"measurement": "IC50", "setting": "WI-38", "value": 19.8, "unit": "µg/mL"}, {"measurement": "selectivity ratio", "setting": "[6]", "value": 25}, {"measurement": "Activity", "setting": "Setaria cervi [7]", "value": "Active"}, {"measurement": "Activity", "setting": "Setaria cervi [8]", "value": "Active"}, {"measurement": "Activity", "setting": "Setaria cervi [9]", "value": "Active"}, {"measurement": "Activity", "setting": "Setaria cervi [10]", "value": "Dose-dependent effect"}, {"measurement": "Activity", "setting": "Setaria cervi [11]", "value": "Dose-dependent effect"}, {"measurement": "Activity", "setting": "Setaria cervi [12]", "value": 68.55, "unit": "%"}, {"measurement": "Activity", "setting": "Setaria cervi [13]", "value": 15.6, "unit": "%"}, {"measurement": "Activity", "setting": "Setaria cervi [14]", "value": 15.82, "unit": "%"}, {"measurement": "Activity", "setting": "Setaria cervi [15]", "value": 0.01, "unit": "%"}, {"measurement": "Activity", "setting": "Setaria cervi [16]", "value": 70.84, "unit": "%"}, {"measurement": "Activity", "setting": "Setaria cervi [17]", "value": 13.3, "unit": "%"}, {"measurement": "Activity", "setting": "Setaria cervi [18]", "value": 11.3, "unit": "%"}, {"measurement": "Activity", "setting": "Setaria cervi [19]", "value": 4.47, "unit": "%"}, {"measurement": "Activity", "setting": "Setaria cervi [20]", "value": "Dose-dependent effect"}, {"measurement": "Activity", "setting": "Setaria cervi [21]", "value": "Dose-dependent effect"}, {"measurement": "Activity", "setting": "Setaria cervi [22]", "value": "Dose-dependent effect"}, {"measurement": "Activity", "setting": "Setaria cervi [23]", "value": "Dose-dependent effect"}, {"measurement": "Activity", "setting": "Setaria cervi [24]", "value": "Active"}, {"measurement": "IC50", "setting": "Setaria cervi [25]", "value": 0.708, "unit": "µg/mL"}, {"measurement": "MIC", "setting": "Setaria cervi [25]", "value": 0.358, "unit": "µg/mL"}, {"measurement": "IC50", "setting": "Setaria cervi [26]", "value": 0.708, "unit": "µg/mL"}]}]}
